Source: PubChem BioAssay
In the library only some 2.2% were active in any assay of this set; here they are far more common.
FLuc act counter = firefly luciferase counter-screen for stimulation assays; AID 1027; activation factor at 10 µM; ATPlite luciferase biochemical, luminescence, 10 min; 0 = ATP-free wells, 1 = DMSO control; 200,000 tested, under 10 active;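 active = luciferase activation factor, scaled between plate controls, of at least 2 with compound at 10 µM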
Target sequence (P08659 whole entry, looked up): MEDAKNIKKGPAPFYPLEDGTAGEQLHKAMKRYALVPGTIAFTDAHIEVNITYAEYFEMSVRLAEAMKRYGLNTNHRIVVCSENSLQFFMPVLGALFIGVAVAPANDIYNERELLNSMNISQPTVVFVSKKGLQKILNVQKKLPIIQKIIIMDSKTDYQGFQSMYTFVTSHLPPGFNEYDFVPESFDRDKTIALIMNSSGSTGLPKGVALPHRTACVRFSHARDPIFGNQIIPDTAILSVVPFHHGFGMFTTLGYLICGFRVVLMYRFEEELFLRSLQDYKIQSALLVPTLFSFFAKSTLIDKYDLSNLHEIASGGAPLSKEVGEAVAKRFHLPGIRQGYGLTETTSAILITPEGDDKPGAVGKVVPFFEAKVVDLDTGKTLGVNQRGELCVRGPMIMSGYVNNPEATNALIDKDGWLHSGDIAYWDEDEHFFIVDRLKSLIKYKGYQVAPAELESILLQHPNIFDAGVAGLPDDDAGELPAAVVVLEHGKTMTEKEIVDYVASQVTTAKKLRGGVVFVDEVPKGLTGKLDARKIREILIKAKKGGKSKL
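Material: Luciferase/luciferin reagent mix | Doses: Test compounds dosed from 2 mM stocks in 100% DMSO | Timing: 10 min incubation after luciferase reagent addition, room temperature | Measured by: Luminescence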
NF-kB neuron act = compounds increasing NF-kB expression in human neuronal cells | NF-kB reporter expression; hits give high values | fold change at 12.5 µM | actives 1.6% (n = 190,000) | AID 1239; in the data active = fold change above about 3.3
C8 TRAIL sens = sensitizes caspase-8 expressing cells to TRAIL. NB7+C8 cells + TRAIL, ATPlite viability luminescence. inhibition (viability loss, TRAIL sensitization), % at 10 µM. actives 1% (n = 360,000);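 active = compounds causing at least 50% loss of cell viability in the single-dose screen, relative to plate controls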
PPC-1+TRAIL kill = PPC-1 cancer cell killing with TRAIL present; PPC-1 cells + TRAIL, ATPLite viability luminescence; cell killing (% activity), % at 4 µM or 5 µM; actives 0.41% (n = 220,000); AID 1443;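 active = cell killing above 50% in the first pass at 4 µM, then a duplicate retest at 5 µM averaging 50% or more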
FLuc inhib CS = counter-screen for luciferase assay inhibitors: firefly luciferase inhibition; inhibition, % at 10 µM; AID 1006; actives 1.5% (n = 200,000); ATPLite firefly luciferase biochemical luminescence, 10 min;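 active = inhibition above about 50% when tested at 10 µM, limit read from the data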
APP 5'UTR act = activates APP 5'UTR luciferase reporter | SH-SY5Y APP 5'UTR luciferase reporter, luminescence; zero percent = DMSO vehicle wells | activation, % at 2 µM | actives 1% (n = 190,000);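 active = activation above a set limit, based on mean plus 3 SD of controls, cut at about 140% in these data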
Hits are given with their value; – = inactive; · = no result shown.

SMILES	FLuc act counter	NF-kB neuron act	C8 TRAIL sens	PPC-1+TRAIL kill	FLuc inhib CS	APP 5'UTR act
CC1(C)Cc2c(sc3nc(-c4cccs4)n(N)c(=O)c23)CO1	–	–	–	–	–	–
COC(=O)[C@@H]1Cc2c([nH]c3ccccc23)C(C)(C)N1C(=O)CCl	·	·	95.6	·	·	·
COc1ccc(NC(=S)Nc2ccc(N)c([N+](=O)[O-])c2)cc1	–	3.3	–	–	–	–
Cc1cccc(C(=O)Nc2sc3c(c2C#N)CCCCC3)c1	–	3.56	–	–	–	178.3
COc1cccc2oc3ccc(C#Cc4ccccn4)cc3c(=O)c12	·	·	69	·	·	·
Cc1ccc(SCc2cn3c(C)csc3n2)cc1	–	5.73	–	–	63.6	198.7
CC(=O)N(CCc1ccccc1)c1ccc2c(c1)C1CC2CCN1C(=O)OCc1ccccc1 (stereo not given)	·	·	–	·	·	·
COc1ccc(OC)c(C=C2CCc3ccccc3C2=O)c1	·	·	–	·	·	·
Clc1ccc2c(c1)C1OCCC1C(c1ccco1)N2 (stereo not given)	–	–	–	–	54.4	–
CCN1/C(=C/C=C/c2sc3ccccc3[n+]2CC)Sc2ccccc21	·	·	71.3	·	·	·
CN(CC(=O)Nc1ccc(Cl)c(Cl)c1)C1CCCCC1	·	·	–	·	·	·
Cc1ccc(NC(=O)CCNCc2ccco2)cc1S(=O)(=O)N(C)C	–	–	–	–	79	–
O=C(Nc1ccccc1)c1cc(C2CCCCN2C(=O)OCCF)on1 (stereo not given)	·	·	–	·	·	·
CCN(CC)S(=O)(=O)c1ccc(N2CCOCC2)c(NC(=O)c2nn(C(C)C)c(=O)c3ccccc23)c1	·	·	–	·	·	·
C#CCOCCOCCOCCNc1nc(N2CCN(C(=O)CCCCCCCCCCNC(=O)Cn3cc(C[C@@H](C)O)nn3)CC2)nc(N2CCN(C(=O)CCCCCCCCCCNC(=O)Cn3cc(C[C@@H](C)O)nn3)CC2)n1	·	·	–	·	·	·
Cc1nc(N)nc(N)c1-c1ccc(Cl)c(Cl)c1	·	·	82	·	·	·
CN(C)c1ccc(/C=N/N2C(=O)c3ccccc3C2=O)cc1	·	·	–	–	·	·
CC1=CC(=O)C(C(C)C)=C/C1=N/OS(=O)(=O)c1ccccc1	·	·	69	–	·	·
CCCN(CC(=O)Nc1ccccc1C)C(=O)CCl	–	–	91.0	–	–	–
Cc1ncoc1C(=O)Nc1ccc2c(c1)OCCO2	–	–	–	–	–	–
OC[C@@H]1CN(Cc2ccncc2)C[C@H](n2cnc3c(NC4CCCC4)ncnc32)O1	·	·	–	·	·	·
Cc1ccccc1Cn1nnc2c1C(=O)c1ccccc1C2=O	·	–	52	·	·	–
CN(C)Cc1ccccc1-c1cccc2nccn12	·	·	–	·	·	·
CCc1nc(N2CCN(C(=O)CCl)CC2)c2c3c(sc2n1)CC(C)CC3 (stereo not given)	·	·	87	·	·	·
O=C(/C=C/c1cccs1)Nc1ccc(Br)cn1	–	5.6	–	–	–	–
SMILES	FLuc act counter	NF-kB neuron act	C8 TRAIL sens	PPC-1+TRAIL kill	FLuc inhib CS	APP 5'UTR act
CCCCNC(=O)c1cnc(Cc2c[nH]c3ccccc23)c(I)c1	·	·	–	·	·	·
CC(C)C[C@H]1CNC(=S)N1CC1CCCN1C[C@H](Cc1ccc(O)cc1)N1C[C@H](Cc2ccccc2)N(CC2CCCCC2)C1=S (stereo not given in full)	·	·	–	·	·	·
C/C(=N/O)c1ccccn1	–	–	–	–	–	–
COc1ccc(C)cc1NC(=O)NCc1ccccc1F	–	–	–	–	68	–
O=C(Nc1ccc2ccccc2c1)OC1CCS(=O)(=O)C1 (stereo not given)	·	·	–	·	·	·
CCCCNC(=O)c1ccc(Cn2c(=S)[nH]c3c([nH]c4ccc(OC)cc43)c2=O)cc1	–	–	70	–	–	–
Cc1ccc2cc(CCNC(=O)c3ccco3)c(=O)[nH]c2c1C	–	3.87	–	–	–	–
Cc1ccc(-c2cc(-c3ccccc3)no2)c(O)c1	–	3.7	78	–	87	276
COc1cc(OC)cc(C(=O)O/N=C(\N)c2cccc(C)c2)c1	·	·	–	·	·	·
CCOC(=O)c1c(C)oc2c1cc(O)c1ccccc12	–	3.31	–	–	–	171.7
CCOC(=O)N1N=C(c2ccc(C)cc2)CC1(O)C(F)(F)F (stereo not given)	–	–	–	–	54	·
O=C(N/N=C/c1ccc(Br)s1)c1ccco1	·	·	–	–	·	·
Cc1ccc2cc(NC(=O)c3ccccc3)ccc2n1	·	·	58	·	·	·
Cc1cc2nc(-c3nnnn3Cc3ccccc3)c(=O)[nH]c2cc1C	·	·	–	·	·	·
COc1ccc(-c2coc3c(C(=O)Nc4cccnc4)cccc23)c(C)c1	·	·	–	·	·	·
Cc1nc(-c2cccc(NC(=O)c3ccco3)c2)cs1	·	·	–	·	·	·
CC(C)(C)c1ccc(C(=O)O/N=C(\N)c2ccccn2)cc1	·	·	98	·	·	·
O=[N+]([O-])c1cc2cccnc2c2ncccc12	·	·	–	–	·	·
O=C(N/N=C/c1sc2ccccc2c1O)c1ccccc1	–	–	53.2	–	56.9	–
CC(C)NC(=O)N(C)C[C@H]1Oc2cc(C#Cc3ccc(F)cc3)ccc2S(=O)(=O)N([C@H](C)CO)C[C@H]1C	·	·	–	·	·	·
COc1ccccc1-c1cnc(C(O)c2ccc(CN3CCCCC3)cc2)[nH]1 (stereo not given)	·	·	–	·	·	·
Nc1nc(-c2ccc(NC(=O)c3ccco3)cc2)cs1	·	·	74	·	·	·
Cc1ccc(-c2nnc(-c3cccc(Br)c3)o2)cc1	–	3.7	–	–	–	–
COc1cccc(C=C2Cc3ccccc3C2=O)c1	·	·	–	·	·	·
COc1ccc(NC(=O)C2CCCO2)cc1 (stereo not given)	–	–	–	–	–	–
SMILES	FLuc act counter	NF-kB neuron act	C8 TRAIL sens	PPC-1+TRAIL kill	FLuc inhib CS	APP 5'UTR act
CCOc1ccc2nc(NC(=O)CN3CCN(C)CC3)sc2c1	–	–	–	–	–	–
O=C(NCc1cccc(C(F)(F)F)c1)c1ccc2nc([C@@H]3O[C@H](CO)[C@@H](O)[C@H]3O)[nH]c2c1	·	·	–	·	·	·
Clc1ccc(Nc2ncnc3c2cnn3-c2ccccc2)cc1	–	–	–	–	–	–
O=c1cc(-c2ccc(O)cc2)oc2ccc3ccccc3c12	·	·	89.6	·	·	·
O=C(Nc1cccc(Br)c1)c1cc2ccccc2o1	–	5.71	–	–	–	158.4
O=C(/C=C/Nc1ccccc1)c1ccccc1	–	9.06	63.9	–	91.9	172.1
